In ChEMBL document CHEMBL1123777 (J Med Chem, 1987):

How the values were obtained:
D(2) dopamine receptor = D(2) dopamine receptor (Bos taurus, UniProt P20288); experiment: Displacement of [3H]spiroperidol from homogenized bovine pituitary Dopamine receptor D2
[1] = target: D(1A) dopamine receptor (Rattus norvegicus) (UniProt P18901); details: Striatum
D(1A) dopamine receptor [2] = target: T1, D(1A) dopamine receptor (Rattus norvegicus, UniProt P18901); experiment: Dopamine receptor D1 agonist efficacy was measured with stimulation of dopamine-sensitive rat adenylate cyclase in caudate membranes. Partial agonist, maximum effect 59% of dopamine maximum effect; type: functional, cell membranes, Membrane
T1 sequence (P18901 whole entry): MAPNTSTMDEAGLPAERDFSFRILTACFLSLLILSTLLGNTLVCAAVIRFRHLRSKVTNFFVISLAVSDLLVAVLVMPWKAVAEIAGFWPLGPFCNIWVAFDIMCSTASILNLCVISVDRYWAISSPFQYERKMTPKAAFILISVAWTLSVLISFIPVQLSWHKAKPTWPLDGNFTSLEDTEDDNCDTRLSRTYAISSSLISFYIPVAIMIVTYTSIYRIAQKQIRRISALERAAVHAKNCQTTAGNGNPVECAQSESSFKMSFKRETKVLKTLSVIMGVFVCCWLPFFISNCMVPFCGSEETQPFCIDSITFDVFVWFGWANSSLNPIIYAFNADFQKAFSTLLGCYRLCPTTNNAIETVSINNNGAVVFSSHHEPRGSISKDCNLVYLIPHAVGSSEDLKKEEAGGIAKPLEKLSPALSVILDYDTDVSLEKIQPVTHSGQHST

Oryctolagus cuniculus = species: Oryctolagus cuniculus; experiment: Ability to relax the electrically stimulated rabbit ear artery was determined; type: functional
Procedure, shortened: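 Isolated, perfused rabbit ear artery under electrical stimulation; inhibition of the neurogenic response taken as the D-2 agonist read-out. Concentration–response curves were also run in the presence of (S)-sulpiride at several nM concentrations. Points are mean ± SEM of at least four experiments.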

D(1A) dopamine receptor [3] = target: T1, D(1A) dopamine receptor; experiment: Dopamine receptor D1 agonist efficacy was measured with stimulation of dopamine-sensitive rat adenylate cyclase in caudate membranes; NS means not significant.; type: functional, cell membranes, Membrane
D(1A) dopamine receptor [4] = target: T1, D(1A) dopamine receptor; experiment: Dopamine D1 agonist efficacy was measured with stimulation of dopamine-sensitive rat adenylate cyclase in caudate membranes; type: functional, cell membranes, Membrane
D(1A) dopamine receptor [5] = target: T1, D(1A) dopamine receptor; experiment: Dopamine receptor D1 agonist efficacy was measured with stimulation of dopamine-sensitive rat adenylate cyclase in caudate membranes; type: functional, cell membranes, Membrane
D(1A) dopamine receptor [6] = target: T1, D(1A) dopamine receptor; experiment: Dopamine receptor D1 agonist efficacy was measured with stimulation of dopamine-sensitive rat adenylate cyclase in caudate membranes. Partial agonist, maximum effect 60% of dopamine maximum effect.; type: functional, cell membranes, Membrane
[7] = target: D(1A) dopamine receptor (Rattus norvegicus) (UniProt P18901); details: Striatum; remark: listed apart in the source

Chain of D(1A) dopamine receptor (Rattus norvegicus) (P18901 whole entry): as above
Chain of D(2) dopamine receptor (P20288 whole entry): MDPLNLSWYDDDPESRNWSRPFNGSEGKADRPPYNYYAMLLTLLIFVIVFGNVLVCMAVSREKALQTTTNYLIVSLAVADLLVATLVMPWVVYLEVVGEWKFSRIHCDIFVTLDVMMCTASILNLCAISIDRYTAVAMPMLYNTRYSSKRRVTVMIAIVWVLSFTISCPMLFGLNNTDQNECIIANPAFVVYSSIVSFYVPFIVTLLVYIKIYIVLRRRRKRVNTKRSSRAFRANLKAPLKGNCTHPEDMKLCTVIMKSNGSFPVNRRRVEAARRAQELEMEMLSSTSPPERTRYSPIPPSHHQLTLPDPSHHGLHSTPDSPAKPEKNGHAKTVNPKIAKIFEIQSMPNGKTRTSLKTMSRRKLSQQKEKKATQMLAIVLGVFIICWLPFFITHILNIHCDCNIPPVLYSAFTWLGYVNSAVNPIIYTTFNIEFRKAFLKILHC

Row | Compound | IC50 (D(2) dopamine receptor) [nM] | EC50 (Oryctolagus cuniculus) [nM] | also measured
1 | NCCc1ccc(O)c2c1CC(=O)N2 | 4850 | – | K bind [1]: 700 nM; EC50 (D(1A) dopamine receptor [2]): 4650 nM
2 | NCCc1cccc2nc(O)sc12 | > 10000 | 1000 | EC50 (D(1A) dopamine receptor [3]): Not Active
3 | NCCc1ccc(O)c(O)c1 [DOPAMINE] | – | 76 | –
4 | CCCN(CCC)CCc1ccc(O)c2c1CC(=O)N2 [SKF-89124A] | 530 | 1.8 | EC50 (D(1A) dopamine receptor [4]): 20000 nM
5 | CCCN(CCC)CCc1cccc2c1CC(=O)N2 [ROPINIROLE] | 6810 | – | –
6 | CNCCc1ccc(O)c2nc(O)sc12 | – | 6 | –
7 | Oc1ccc(C2CNCCc3c2cc(O)c(O)c3Cl)cc1 (configuration not stated) [FENOLDOPAM] | – | 1200 | K bind [1]: 3 nM
8 | CCCN(CCC)CCc1c(Cl)cc(O)c2nc(O)sc12 | – | 50 | –
9 | CCCN(CCC)CCc1ccc(O)c2nc(O)sc12 | 49 | 0.028 | –
10 | CCCN(CCC)CCc1ccc(O)c2[nH]c(O)nc12 | 1000 | 9 | –
11 | CCCN(CCC)CCc1ccc(O)c(O)c1 | – | 80 | EC50 (D(1A) dopamine receptor [5]): 12500 nM
12 | CCCN(CCC)CCc1ccc(O)c2c1C(=O)C(=O)N2 | 560 | 7 | EC50 (D(1A) dopamine receptor [3]): Not Active
13 | CCCN(CCC)CCc1ccc(O)c2nc(O)oc12 | 1200 | 8 | –
14 | CCCN(CCC)CCc1cccc2nc(O)sc12 | 1000 | 28 | –
15 | NCCc1ccc(O)c2nc(O)sc12 | 2000 | 30 | EC50 (D(1A) dopamine receptor [6]): 295 nM; K bind [7]: 9 nM
